ChEMBL document CHEMBL4017509, “A Dual Modulator of Farnesoid X Receptor and Soluble Epoxide Hydrolase To Counter Nonalcoholic Steatohepatitis” (J Med Chem, 2017)
Calls of active or inactive are those of the source. No cut-off for these calls is given here.

Columns and labels:
HepG2 = assay: Cytotoxicity against human HepG2 cells up to 100 uM after 48 hrs by WST1 assay; type: cell-based; conditions: hepg2, 48 h
[1] = molecular target: T1, Bile acid receptor (Homo sapiens) (UniProt Q96RI1); assay: Transactivation of human FXR expressed in human HeLa cells co-expressing BSEP at 50 uM after 24 hrs by dual-glo luciferase reporter gene assay relative to GW4064; type: cell-based
T1 sequence (whole entry): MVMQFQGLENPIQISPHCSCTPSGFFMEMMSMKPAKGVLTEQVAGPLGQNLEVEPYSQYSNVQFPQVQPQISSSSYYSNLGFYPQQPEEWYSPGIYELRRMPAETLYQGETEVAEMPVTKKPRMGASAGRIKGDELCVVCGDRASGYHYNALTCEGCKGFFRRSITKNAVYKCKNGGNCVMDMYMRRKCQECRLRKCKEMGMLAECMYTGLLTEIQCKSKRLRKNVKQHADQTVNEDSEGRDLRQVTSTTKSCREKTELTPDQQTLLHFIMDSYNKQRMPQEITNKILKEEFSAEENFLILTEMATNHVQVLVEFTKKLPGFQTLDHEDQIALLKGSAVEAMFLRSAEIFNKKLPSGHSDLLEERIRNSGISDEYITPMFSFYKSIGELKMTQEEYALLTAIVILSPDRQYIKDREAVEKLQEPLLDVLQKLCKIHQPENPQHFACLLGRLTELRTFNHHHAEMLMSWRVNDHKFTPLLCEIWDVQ
Summary of the method: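 HeLa cells in DMEM/10% FCS at 37 °C, 5% CO2; switched to 0.5% charcoal-stripped FCS before calcium phosphate co-transfection with pcDNA3-hFXR, pSG5-hRXR, BSEP promoter–firefly luciferase reporter and pRL-SV40 renilla. Compound in 0.1% DMSO, phenol red-free medium, 24 h.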

[2] = molecular target: Retinoic acid receptor beta (Homo sapiens) (UniProt P10826); assay: Transactivation of human GAL4-fused RARbeta ligand binding domain expressed in […] cells at 10 uM after 12 to 14 hrs by dual-glo luciferase reporter gene assay; type: cell-based
Retinoic acid receptor beta (Homo sapiens), sequence (P10826 whole entry, the tested form may be a part): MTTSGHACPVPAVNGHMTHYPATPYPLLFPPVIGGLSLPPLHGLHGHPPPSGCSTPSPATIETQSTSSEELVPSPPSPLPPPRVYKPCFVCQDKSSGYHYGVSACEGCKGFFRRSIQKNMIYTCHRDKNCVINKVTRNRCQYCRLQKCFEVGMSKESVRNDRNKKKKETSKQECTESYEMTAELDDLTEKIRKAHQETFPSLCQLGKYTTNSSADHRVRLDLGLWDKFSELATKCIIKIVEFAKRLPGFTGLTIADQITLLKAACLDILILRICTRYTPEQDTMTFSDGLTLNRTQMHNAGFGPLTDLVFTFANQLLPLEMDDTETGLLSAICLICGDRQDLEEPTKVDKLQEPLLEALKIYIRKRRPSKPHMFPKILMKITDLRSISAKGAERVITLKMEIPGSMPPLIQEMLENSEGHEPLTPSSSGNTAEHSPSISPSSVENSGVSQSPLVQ
Summary of the method: (§1)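 HEK293T cells in DMEM/10% FCS, Opti-MEM before Lipofectamine LTX transfection with pFR-Luc reporter, pRL-SV40 and pFA-CMV GAL4–LBD plasmid. 5 h later compound in 0.1% DMSO, Opti-MEM, overnight (12−14 h). Dual luciferase; firefly/renilla ×1000 = RLU, fold over DMSO control; triplicates, ≥3 independent repeats.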

[3] = molecular target: Nuclear receptor subfamily 1 group I member 3 (Homo sapiens, UniProt Q14994); assay: Transactivation of human GAL4-fused CAR ligand binding domain expressed in […] cells at 10 uM after 12 to 14 hrs by dual-Glo luciferase reporter gene assay; type: cell-based; summary of the method: as §1
Nuclear receptor subfamily 1 group I member 3, sequence (Q14994 whole entry, the tested form may be a part): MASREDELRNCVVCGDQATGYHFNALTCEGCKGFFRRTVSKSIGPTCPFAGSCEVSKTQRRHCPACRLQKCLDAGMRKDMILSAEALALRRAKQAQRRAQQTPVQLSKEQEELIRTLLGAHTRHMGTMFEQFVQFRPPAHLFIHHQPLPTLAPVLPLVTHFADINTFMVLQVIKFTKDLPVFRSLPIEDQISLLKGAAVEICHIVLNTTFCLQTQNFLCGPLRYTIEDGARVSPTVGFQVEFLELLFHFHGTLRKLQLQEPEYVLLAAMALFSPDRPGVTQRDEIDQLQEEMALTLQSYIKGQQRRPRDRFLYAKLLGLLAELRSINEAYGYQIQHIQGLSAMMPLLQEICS

[4] = molecular target: T2, Bifunctional epoxide hydrolase 2 (Homo sapiens) (UniProt P34913); assay: Inhibition of sEH in human HepG2 cells assessed as NF-kappaB mRNA expression at 1 uM after 8 to 16 hrs by SYBR green based qRT-PCR analysis relative to DMSO control; type: cell-based
T2 sequence (whole entry): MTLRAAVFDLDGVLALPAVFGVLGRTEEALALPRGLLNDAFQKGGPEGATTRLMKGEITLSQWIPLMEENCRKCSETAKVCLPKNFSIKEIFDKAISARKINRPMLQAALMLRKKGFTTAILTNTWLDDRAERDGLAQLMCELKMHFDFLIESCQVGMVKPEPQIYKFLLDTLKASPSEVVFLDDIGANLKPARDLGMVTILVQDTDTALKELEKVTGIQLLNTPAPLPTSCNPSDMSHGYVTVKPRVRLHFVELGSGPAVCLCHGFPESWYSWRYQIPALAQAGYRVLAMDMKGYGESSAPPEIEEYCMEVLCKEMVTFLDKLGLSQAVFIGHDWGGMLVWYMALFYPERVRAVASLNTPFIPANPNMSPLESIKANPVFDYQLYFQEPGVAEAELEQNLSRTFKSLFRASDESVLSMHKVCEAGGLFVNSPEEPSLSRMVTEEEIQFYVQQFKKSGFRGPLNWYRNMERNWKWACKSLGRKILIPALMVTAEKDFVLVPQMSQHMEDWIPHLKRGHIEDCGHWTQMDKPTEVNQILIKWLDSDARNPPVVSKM
Summary of the method: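 HepG2 cells treated with compound or 0.1% DMSO vehicle; NF-κB mRNA quantified by SYBR Green qRT-PCR, comparative ΔΔCt with GAPDH reference; expressed as % of vehicle (100%).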

[5] = Half life in C57BL/6JRj mouse at 10 mg/kg, po measured up to 480 mins post dose by LC-MS analysis; type: ADME, organism-based; conditions: in vivo
Summary of the method: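 Male C57BL/6JRj mice (23−26 g), six dosed once orally at 10 mg/kg in water with 1% HPMC/Tween 80 (99:1), three vehicle. Tail-vein blood (20 μL) at 15, 30, 60, 120, 240 and 480 min, last by retro-orbital puncture. Blood spiked, acetonitrile precipitation with griseofulvin internal standard, LC−MS on phenyl-hexyl column. Noncompartmental PK analysis.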

Mus musculus = assay: In vivo activation of FXR in C57BL/6JRj mouse liver assessed as CYP7A1 mRNA expression at 10 mg/kg, po measured up to 480 mins post dose by qRT-PCR analysis relative to control; type: ADME, organism-based; conditions: 8 h
Summary of the method: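 Male C57BL/6JRj mice (23−26 g), single oral 10 mg/kg in water with 1% HPMC/Tween 80 (99:1); vehicle group n = 3, treated n = 6. Livers taken 8 h postdose, snap-frozen; cells pressed through 40 μm strainer, total RNA extracted, qRT-PCR with ΔΔCt, % of vehicle.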

[6] = molecular target: Oxysterols receptor LXR-alpha (Homo sapiens) (UniProt Q13133); assay: Transactivation of human GAL4-fused LXRalpha ligand binding domain expressed in […] cells at 10 uM after 12 to 14 hrs by dual-glo luciferase reporter gene assay; type: cell-based; summary of the method: as §1
Oxysterols receptor LXR-alpha (Homo sapiens), sequence (Q13133 whole entry, the tested form may be a part): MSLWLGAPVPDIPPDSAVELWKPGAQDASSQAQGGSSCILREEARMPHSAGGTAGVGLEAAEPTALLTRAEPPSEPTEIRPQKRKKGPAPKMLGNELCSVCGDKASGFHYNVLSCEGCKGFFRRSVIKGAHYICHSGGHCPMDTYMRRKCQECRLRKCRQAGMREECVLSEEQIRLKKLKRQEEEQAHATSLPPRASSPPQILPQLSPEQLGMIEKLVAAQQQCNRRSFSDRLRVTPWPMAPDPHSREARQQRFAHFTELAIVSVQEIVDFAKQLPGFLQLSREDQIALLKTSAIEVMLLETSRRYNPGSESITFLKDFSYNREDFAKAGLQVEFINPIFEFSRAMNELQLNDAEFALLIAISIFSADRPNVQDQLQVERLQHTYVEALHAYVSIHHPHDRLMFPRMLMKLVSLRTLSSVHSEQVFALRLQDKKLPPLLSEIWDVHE

In the case of `CC(C)(C)c1ccc(C(=O)NCc2ccc(NS(C)(=O)=O)cc2Cl)cc1`, the Activity (HepG2) is reported as “Non-Toxic”, the Emax [1] is reported as 35% and the Activity [2] is reported as “inactive”. For the same compound, the Activity [3] was “Not Active”, the inhibition [4] was 17.6% and the half-life [5] was 42 min. For the same compound, the Activity (Mus musculus) was 70% and the Activity [6] was “inactive”.
